Assay results as given in ChEMBL document CHEMBL1141217, “cycloSal-PMEA and cycloAmb-PMEA: potentially new phosphonate prodrugs based on the cycloSal-pronucleotide approach” (J Med Chem, 2005).
Active and inactive are the calls of the source. The rule behind the calls is not given here.

What was measured:
[1] = Chemical stability in phosphate buffer at pH 7.3; format: physicochemical; details: read-out: Stability (converted)
Method in brief: (§1)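 Triesters hydrolysed at 37 °C in phosphate buffer pH 7.3 or citrate buffer pH 2.0, with AZT as internal standard; final 0.96 mM triester, 24.8 mM buffer. Aliquots quenched with glacial acetic acid and frozen, then analysed by reversed-phase HPLC with UV at 250 nm. t1/2 from rate constants of starting-triester peak decay; mean of duplicates.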

[2] = tested on: Human immunodeficiency virus 2; experiment: Antiviral potency against HIV2 in CEM/O cells; format: functional, organism-based; details: Human immunodeficiency virus 2, CEM/O
Method in brief: (§2)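 CEM cells at 4×10^5 cells/mL infected with HIV-1 or HIV-2 (ROD) at ~100 CCID50 per mL; virus stocks from infected MT-4 cell supernatants. Infected cells mixed with serial compound dilutions. After 4–5 days, giant cell formation scored microscopically; EC50 = concentration giving 50% protection.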

[3] = Inhibitory activity against human acetyl cholinesterase
Cholinesterase = Cholinesterase (Homo sapiens, UniProt P06276); experiment: Inhibitory activity against human butyryl cholinesterase
[4] = LogP using HPLC method; format: physicochemical
[5] = tested on: Human immunodeficiency virus 1; experiment: Antiviral potency against HIV1 in CEM/O cells; format: functional, organism-based; details: Human immunodeficiency virus 1, CEM/O; method in brief: as §2
CCRF-CEM = experiment: Cytotoxicity against CEM/O cells; format: functional; details: Homo sapiens
[6] = Half life in CEM/O cells; format: ADME, cell-based; details: human, CEM/O cells (CCRF-CEM cell line)
Method in brief: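 Triester (1.5 mM stock in DMSO) incubated with CEM cell extract plus MgCl2 (70 mM stock) for 8 h. Stopped with acidic methanol, 5 min at 0 °C, centrifuged and filtered; supernatant analysed by reversed-phase HPLC with UV at 250 nm.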

[7] = Chemical stability in citrate buffer at pH 2.0; format: physicochemical; method in brief: as §1

Sequence of Cholinesterase (P06276 whole entry): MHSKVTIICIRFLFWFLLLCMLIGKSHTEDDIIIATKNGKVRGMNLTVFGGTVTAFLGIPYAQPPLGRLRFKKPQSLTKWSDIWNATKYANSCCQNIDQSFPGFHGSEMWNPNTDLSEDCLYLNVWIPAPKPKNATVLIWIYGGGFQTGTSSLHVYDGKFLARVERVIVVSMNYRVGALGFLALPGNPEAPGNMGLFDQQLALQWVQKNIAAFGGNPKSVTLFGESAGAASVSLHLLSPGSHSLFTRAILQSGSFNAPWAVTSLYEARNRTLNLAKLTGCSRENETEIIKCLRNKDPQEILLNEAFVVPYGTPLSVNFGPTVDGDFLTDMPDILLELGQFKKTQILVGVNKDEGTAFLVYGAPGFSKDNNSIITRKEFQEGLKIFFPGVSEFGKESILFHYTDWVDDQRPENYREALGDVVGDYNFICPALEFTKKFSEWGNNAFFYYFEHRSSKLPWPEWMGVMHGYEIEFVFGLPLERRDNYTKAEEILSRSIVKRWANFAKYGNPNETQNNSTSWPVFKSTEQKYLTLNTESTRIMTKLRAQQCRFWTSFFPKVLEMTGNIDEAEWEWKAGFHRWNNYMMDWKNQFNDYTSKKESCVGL

Compound | half-life [1] | EC50 [2] | Activity [3] | IC50 (Cholinesterase) | logP [4] | EC50 [5] | CC50 (CCRF-CEM) | half-life [6] | Stability [7]
Nc1ncnc2c1ncn2CCOCP1(=O)Nc2cccc(F)c2CO1 (stereo unspecified) | 1.3 h | 26 µM | inactive | > 50 µM | 0.49 | 28 µM | 244 µM |  | 
CC(C)(C)c1cc2c(c(C(C)(C)C)c1)OP(=O)(COCCn1cnc3c(N)ncnc31)OC2 (stereo unspecified) | 3.05 h | 5.3 µM | inactive | > 50 µM | 1.72 | 5.5 µM | 17 µM | 3 h | 9.6 h
Nc1ncnc2c1ncn2CCOCP(=O)(O)O [ADEFOVIR] |  | 10 µM |  |  |  | 10 µM | 50 µM |  | 
Cc1cccc2c1OP(=O)(COCCn1cnc3c(N)ncnc31)OC2 (stereo unspecified) | 0.56 h |  | inactive | > 50 µM |  |  |  | 0.6 h | 
Nc1ncnc2c1ncn2CCOCP1(=O)Nc2ccccc2CO1 (stereo unspecified) | 4 h | 21 µM | inactive | > 50 µM | 0.23 | 20 µM | 183 µM |  | 9.6 h
CC(C)(C)C(=O)OCOP(=O)(COCCn1cnc2c(N)ncnc21)OCOC(=O)C(C)(C)C [ADEFOVIR DIPIVOXIL] | 14.7 h | 0.075 µM |  |  |  | 0.18 µM | 0.74 µM |  | 
Cc1cccc2c1NP(=O)(COCCn1cnc3c(N)ncnc31)OC2 (stereo unspecified) | 21.3 h | 56 µM | inactive | > 50 µM | 0.45 | 29 µM | > 250 µM |  | 29 h
Nc1ncnc2c1ncn2CCOCP1(=O)OCc2ccccc2O1 (stereo unspecified) | 0.09 h |  | inactive | > 50 µM |  |  |  | 0.1 h | 
CC(C)(C)c1cccc2c1OP(=O)(COCCn1cnc3c(N)ncnc31)OC2 (stereo unspecified) | 4.05 h | 4.5 µM | inactive | > 50 µM | 0.47 | 3 µM | 29 µM | 3 h | 23.7 h
